Legend:
[1] = biological target: T1, Epidermal growth factor receptor (Homo sapiens, UniProt P00533)
Histone deacetylase 1 = Histone deacetylase 1 (Homo sapiens, UniProt Q13547); assay: Inhibition of HDAC1 (unknown origin) using acetylated peptide substrate preincubated for 15 mins followed by substrate addition measured after 60 mins by fluorescence analysis
cells [2] = assay type: functional, cell-based; conditions: Homo sapiens, BT-474, 48 h
[3] = biological target: T2, Protein deacetylase HDAC6 (Homo sapiens, UniProt Q9UBN7); assay: Inhibition of HDAC6 (unknown origin) using acetylated peptide substrate preincubated for 15 mins followed by substrate addition measured after 60 mins by fluorescence analysis
T2 sequence (Q9UBN7 whole entry): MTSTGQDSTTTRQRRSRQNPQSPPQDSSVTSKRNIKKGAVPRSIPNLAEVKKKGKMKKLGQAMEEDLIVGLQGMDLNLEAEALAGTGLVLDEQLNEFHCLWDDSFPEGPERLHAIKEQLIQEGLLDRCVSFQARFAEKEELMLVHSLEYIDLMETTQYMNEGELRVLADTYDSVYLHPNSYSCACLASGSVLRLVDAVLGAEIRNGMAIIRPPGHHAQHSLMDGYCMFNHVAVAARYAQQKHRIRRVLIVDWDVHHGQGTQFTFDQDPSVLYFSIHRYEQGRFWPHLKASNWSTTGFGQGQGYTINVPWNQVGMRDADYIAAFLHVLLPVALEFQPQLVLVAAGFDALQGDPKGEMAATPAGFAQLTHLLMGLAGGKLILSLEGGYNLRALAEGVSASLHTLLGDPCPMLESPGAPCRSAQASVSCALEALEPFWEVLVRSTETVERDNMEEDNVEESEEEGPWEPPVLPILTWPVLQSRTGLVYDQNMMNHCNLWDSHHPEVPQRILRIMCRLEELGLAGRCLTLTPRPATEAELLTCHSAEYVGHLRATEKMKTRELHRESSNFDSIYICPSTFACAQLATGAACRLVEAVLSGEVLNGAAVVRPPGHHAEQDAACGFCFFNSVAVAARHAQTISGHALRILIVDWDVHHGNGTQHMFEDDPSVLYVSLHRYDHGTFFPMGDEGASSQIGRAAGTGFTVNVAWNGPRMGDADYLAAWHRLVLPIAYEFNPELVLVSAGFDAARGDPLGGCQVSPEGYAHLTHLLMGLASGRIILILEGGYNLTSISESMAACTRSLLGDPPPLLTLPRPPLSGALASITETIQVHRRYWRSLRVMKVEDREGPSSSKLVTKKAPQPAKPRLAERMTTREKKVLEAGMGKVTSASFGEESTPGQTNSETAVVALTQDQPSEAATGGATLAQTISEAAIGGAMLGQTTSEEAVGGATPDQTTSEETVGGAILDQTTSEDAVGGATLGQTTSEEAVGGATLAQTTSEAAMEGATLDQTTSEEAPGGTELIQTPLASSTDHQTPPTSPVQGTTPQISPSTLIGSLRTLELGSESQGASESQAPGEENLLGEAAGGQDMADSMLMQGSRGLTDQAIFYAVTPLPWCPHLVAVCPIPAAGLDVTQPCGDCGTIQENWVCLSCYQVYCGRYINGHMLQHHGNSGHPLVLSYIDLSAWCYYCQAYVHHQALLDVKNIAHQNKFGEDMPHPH

[4] = biological target: T3, Receptor tyrosine-protein kinase erbB-2 (Homo sapiens, UniProt P04626); assay: Inhibition of HER2 (unknown origin) assessed as remaining ATP level measured after 15 mins by luminescence analysis
T3 sequence (P04626 whole entry): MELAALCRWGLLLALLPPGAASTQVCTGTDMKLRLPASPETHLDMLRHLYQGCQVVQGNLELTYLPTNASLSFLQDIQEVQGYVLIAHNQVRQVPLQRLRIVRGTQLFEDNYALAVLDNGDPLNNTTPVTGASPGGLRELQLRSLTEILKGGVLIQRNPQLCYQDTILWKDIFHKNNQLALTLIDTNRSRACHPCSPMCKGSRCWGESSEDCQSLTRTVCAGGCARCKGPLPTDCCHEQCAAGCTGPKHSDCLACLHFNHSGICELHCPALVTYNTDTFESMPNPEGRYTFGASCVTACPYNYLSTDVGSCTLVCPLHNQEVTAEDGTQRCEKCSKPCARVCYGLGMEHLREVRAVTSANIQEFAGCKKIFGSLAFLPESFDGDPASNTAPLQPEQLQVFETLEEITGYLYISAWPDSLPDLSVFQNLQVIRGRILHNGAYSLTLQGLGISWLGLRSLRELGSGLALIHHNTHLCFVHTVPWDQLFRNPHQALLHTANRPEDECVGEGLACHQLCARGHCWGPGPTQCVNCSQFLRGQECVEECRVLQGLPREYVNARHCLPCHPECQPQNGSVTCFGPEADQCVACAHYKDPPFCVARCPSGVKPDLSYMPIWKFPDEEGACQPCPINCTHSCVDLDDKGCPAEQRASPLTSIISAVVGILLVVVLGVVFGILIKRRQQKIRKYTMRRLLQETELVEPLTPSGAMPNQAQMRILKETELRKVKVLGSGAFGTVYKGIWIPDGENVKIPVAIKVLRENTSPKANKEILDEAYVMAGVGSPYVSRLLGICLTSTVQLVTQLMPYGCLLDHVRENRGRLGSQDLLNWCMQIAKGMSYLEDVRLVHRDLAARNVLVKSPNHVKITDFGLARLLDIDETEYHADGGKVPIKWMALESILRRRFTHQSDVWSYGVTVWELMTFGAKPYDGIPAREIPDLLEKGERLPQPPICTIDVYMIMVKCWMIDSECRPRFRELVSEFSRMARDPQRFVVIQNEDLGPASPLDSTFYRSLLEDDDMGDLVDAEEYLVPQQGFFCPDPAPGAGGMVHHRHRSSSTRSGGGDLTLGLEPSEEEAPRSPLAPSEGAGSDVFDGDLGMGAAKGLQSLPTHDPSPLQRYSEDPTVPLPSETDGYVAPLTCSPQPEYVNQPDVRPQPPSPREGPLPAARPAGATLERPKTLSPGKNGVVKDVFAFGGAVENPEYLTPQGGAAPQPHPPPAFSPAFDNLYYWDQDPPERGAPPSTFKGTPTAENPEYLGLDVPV
Procedure, shortened: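 Kinase run as a contracted HTRF assay. Compounds in 3-fold dilution in 2.5% DMSO/kinase buffer, mixed with kinase and substrate, preincubated 15 min at RT. ATP added to start, reaction 30 min at RT. Stopped with Streptavidin-XL665 plus europium-cryptate TK antibody (1:100). Excitation 320 nm, 665/615 nm emission ratio. IC50 from inhibition curves, results from 2 assays.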

cells [5] = assay type: functional, cell-based; conditions: Homo sapiens, A549, 48 h
cells [6] = conditions: Homo sapiens, NCI-H1975, 48 h
cells [7] = conditions: Homo sapiens, SK-BR-3, 48 h
cells [8] = conditions: Homo sapiens, A-431, 48 h
[9] = Inhibition of HDAC in human HeLa cell nuclear extract using COLOR DE LYS as substrate by fluorometric analysis; assay type: cell-free
[10] = biological target: T1, Epidermal growth factor receptor; assay: Inhibition of EGFR (unknown origin)
Procedure, shortened: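 HTRF kinase assay. Compounds were serially diluted 3-fold in 2.5% DMSO/kinase buffer, then mixed with kinase and substrate and preincubated 15 min at RT. The reaction was started with ATP and run 30 min at RT. It was stopped with Streptavidin-XL665 and TK antibody europium cryptate. Read at ex 320 nm, em 665/615 nm ratio. IC50 from inhibition curves; 2 separate assays.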

[11] = biological target: T3, Receptor tyrosine-protein kinase erbB-2; assay: Inhibition of HER2 (unknown origin)
Procedure, shortened: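 Homogeneous time-resolved fluorescence kinase assay. Compounds were 3-fold serially diluted in 2.5% DMSO/kinase buffer and preincubated with kinase and substrate for 15 min at RT. ATP started the reaction, which ran 30 min at RT and was stopped with Streptavidin-XL665 plus TK antibody europium cryptate. Read at 320 nm excitation, 665/615 nm emission ratio. IC50 from inhibition curves; two separate assays.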

Histone deacetylase 1, sequence (Q13547 whole entry): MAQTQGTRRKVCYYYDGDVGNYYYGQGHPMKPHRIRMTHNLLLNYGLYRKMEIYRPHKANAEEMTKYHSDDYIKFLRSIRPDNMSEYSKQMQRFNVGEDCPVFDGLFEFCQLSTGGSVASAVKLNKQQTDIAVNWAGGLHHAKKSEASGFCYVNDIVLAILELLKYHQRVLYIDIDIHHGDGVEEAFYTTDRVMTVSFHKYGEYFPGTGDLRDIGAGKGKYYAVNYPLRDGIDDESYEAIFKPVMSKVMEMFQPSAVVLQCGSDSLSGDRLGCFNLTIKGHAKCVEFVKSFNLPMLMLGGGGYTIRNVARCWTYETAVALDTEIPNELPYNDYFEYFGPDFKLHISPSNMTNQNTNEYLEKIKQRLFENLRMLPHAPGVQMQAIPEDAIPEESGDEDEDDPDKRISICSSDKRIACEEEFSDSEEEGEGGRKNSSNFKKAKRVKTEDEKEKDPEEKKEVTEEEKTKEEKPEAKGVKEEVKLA
T1 sequence (P00533 whole entry): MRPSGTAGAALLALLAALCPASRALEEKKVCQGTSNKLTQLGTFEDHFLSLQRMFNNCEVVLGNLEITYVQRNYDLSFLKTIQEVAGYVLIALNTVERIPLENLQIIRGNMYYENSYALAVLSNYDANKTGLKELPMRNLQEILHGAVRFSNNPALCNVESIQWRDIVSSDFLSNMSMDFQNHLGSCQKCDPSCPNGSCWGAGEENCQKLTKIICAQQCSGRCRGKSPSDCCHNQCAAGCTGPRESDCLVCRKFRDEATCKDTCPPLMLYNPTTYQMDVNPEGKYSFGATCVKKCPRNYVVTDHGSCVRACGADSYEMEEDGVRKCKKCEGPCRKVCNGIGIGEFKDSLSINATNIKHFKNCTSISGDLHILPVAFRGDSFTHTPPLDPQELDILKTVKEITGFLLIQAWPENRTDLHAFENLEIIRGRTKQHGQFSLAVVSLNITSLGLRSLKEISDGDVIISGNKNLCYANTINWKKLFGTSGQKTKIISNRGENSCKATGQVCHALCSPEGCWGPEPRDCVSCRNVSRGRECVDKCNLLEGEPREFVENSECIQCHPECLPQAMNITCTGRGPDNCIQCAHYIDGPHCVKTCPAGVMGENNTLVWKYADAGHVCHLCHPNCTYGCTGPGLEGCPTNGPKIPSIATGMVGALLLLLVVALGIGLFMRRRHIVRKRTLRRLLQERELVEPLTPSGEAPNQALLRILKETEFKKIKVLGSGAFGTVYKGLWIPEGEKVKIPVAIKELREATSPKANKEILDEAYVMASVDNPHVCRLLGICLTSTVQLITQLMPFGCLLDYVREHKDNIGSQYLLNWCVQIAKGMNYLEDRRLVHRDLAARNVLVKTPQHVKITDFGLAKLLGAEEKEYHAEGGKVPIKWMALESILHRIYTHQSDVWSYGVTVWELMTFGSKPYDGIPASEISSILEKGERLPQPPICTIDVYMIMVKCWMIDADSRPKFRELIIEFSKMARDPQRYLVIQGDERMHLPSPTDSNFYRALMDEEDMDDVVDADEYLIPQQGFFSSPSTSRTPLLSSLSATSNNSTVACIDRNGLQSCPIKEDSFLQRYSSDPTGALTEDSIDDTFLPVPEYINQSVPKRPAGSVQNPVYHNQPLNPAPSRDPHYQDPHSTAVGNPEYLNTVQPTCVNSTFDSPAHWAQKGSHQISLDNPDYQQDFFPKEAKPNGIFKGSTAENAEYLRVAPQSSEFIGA

Structure (SMILES) | IC50 [1] | IC50 (Histone deacetylase 1) | IC50 (cells [2]) | IC50 [3] | IC50 [4] | IC50 (cells [5]) | other results
COc1cc(Nc2ncnc3ccc(-c4cn(CCCCCCC(=O)NO)nn4)cc23)ccc1Oc1ccccc1 | 11.6 nM | 12.8 nM | 4950 nM | 16 nM | > 1000 nM | 13500 nM | –
C#Cc1cccc(Nc2ncnc3cc(OC)c(OCCCCCCC(=O)NO)cc23)c1 [CUDC-101] | – | – | – | – | – | – | IC50 [9]: 4.2 nM
Cc1ccc(Oc2ccc(Nc3ncnc4ccc(-c5cn(CCCCCC(=O)NO)nn5)cc34)cc2C)cn1 | 6.4 nM | 6.9 nM | 14600 nM | 12.9 nM | > 1000 nM | 8460 nM | –
C[C@@H]1COC(Nc2ccc3ncnc(Nc4ccc(OCc5nccs5)c(Cl)c4)c3c2)=N1 [VARLITINIB] | – | – | – | – | – | – | IC50 [10]: 7 nM; IC50 [11]: 2 nM
O=C(CCCCCCC(=O)Nc1ccccc1)NO [VORINOSTAT] | – | – | – | – | – | – | IC50 (cells [8]): 2290 nM

Now from value to compound, other results behind:

IC50 [1] | IC50 (Histone deacetylase 1) | IC50 (cells [2]) | IC50 [3] | IC50 [4] | IC50 (cells [5]) | Structure (SMILES) | other results
5.8 nM | 26.6 nM | 23600 nM | 18.5 nM | > 1000 nM | 43400 nM | COc1cc(Nc2ncnc3ccc(-c4cn(CCCCCC(=O)NO)nn4)cc23)ccc1Oc1ccccc1 | –
– | – | 100 nM | – | – | 510 to 1740 nM | CS(=O)(=O)CCNCc1ccc(-c2ccc3ncnc(Nc4ccc(OCc5cccc(F)c5)c(Cl)c4)c3c2)o1 [LAPATINIB] | IC50 (cells [6]): 7250 nM; IC50 (cells [7]): 60 nM; IC50 (cells [8]): 150 nM
4.2 nM | 8.3 nM | 2240 nM | 19.5 nM | 16.4 nM | 3680 nM | O=C(CCCCCCn1cc(-c2ccc3ncnc(Nc4ccc(OCc5cccc(F)c5)c(Cl)c4)c3c2)nn1)NO | –

Reference: ChEMBL document CHEMBL3870325 (Bioorg Med Chem, 2017)
